Measurements as given in ChEMBL document CHEMBL2346503, “Synthesis and evaluation of novel (18)F-labeled spirocyclic piperidine derivatives as σ1 receptor ligands for positron emission tomography imaging” (J Med Chem, 2013).

Experiments:
Assay type in all cases: ADME, organism-based
Settings in all cases: in vivo, 1 h; call rule not given here
[1] = system: Nucleic Acid; assay: Ratio of drug uptake in Sprague-Dawley rat interior coliculus to cerebellum at 12.2 MBq, iv after 60 mins by autoradiography
[2] = Drug uptake in Sprague-Dawley rat vermian lobule at 12.2 MBq, iv after 60 mins by autoradiography
Summary of the method: (§1)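 [¹⁸F]-labelled tracer (0.2 mL, 12.2 MBq) given intravenously to conscious Sprague-Dawley rats (n = 3). Each rat was killed by cervical dislocation 60 min after injection. The brain was removed and frozen in liquid nitrogen, and 20 μm coronal sections were cut on a cryostat for ex vivo autoradiography of regional radioactivity.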

[3] = system: Rattus norvegicus; assay: Biodistribution in Sprague-Dawley rat internal capsule at 23 MBq, iv after 60 mins by microPET imaging/CT study in presence of haloperidol
Summary of the method: (§2)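 Sprague-Dawley rats under isoflurane (1.5–2.5%) in oxygen received 23 MBq radiotracer (0.2 mL saline) via tail vein. Blocking animals were pre-injected with haloperidol (0.2 mL, 1 mg/kg) 5 min before the tracer. MicroPET emission was acquired for 30 min starting 60 min post-injection, followed by a 5 min CT scan; images were summed over 60–90 min.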

[4] = system: Cortex; assay: Drug uptake in Sprague-Dawley rat visual cortex at 12.2 MBq, iv after 60 mins by autoradiography; summary of the method: as §1
[5] = system: Spleen; assay: Biodistribution in ICR mouse spleen assessed as reduction in radiotracer uptake at 370 kBq, iv after 60 minutes by gamma-counting analysis in presence of SA4503 relative to control; parameters: scale not given: the % may be the effect or the level left
Summary of the method: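 Male ICR mice were given saline or SA4503 (0.1 mL; 2, 5 or 10 μmol/kg) via tail vein 5 min before [18F]radiotracer (370 kBq, 0.1 mL, iv). Killed at 60 min. Organs were gamma-counted as % ID/g and reduction was computed versus saline controls. Two-tailed independent Student's t test, p ≤ 0.05.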

[6] = system: Rattus norvegicus; assay: Biodistribution in Sprague-Dawley rat olfactory bulb at 23 MBq, iv after 60 mins by microPET imaging/CT study; summary of the method: as §2
[7] = system: Hippocampus; assay: Drug uptake in Sprague-Dawley rat hippocampus at 12.2 MBq, iv after 60 mins by autoradiography; summary of the method: as §1
[8] = system: Blood; assay: Biodistribution in ICR mouse blood assessed as radiotracer accumulation at 370 kBq, iv after 60 minutes by gamma-counting analysis in presence of SA4503
Summary of the method: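 Male ICR mice got saline or SA4503 (0.1 mL; 2, 5, 10 or 2.2 μmol/kg) via tail vein 5 min before 370 kBq tracer (0.1 mL) iv. They were decapitated at 60 min and tissues γ-counted. Percent change was taken against saline controls, with two-tailed Student's t test, p ≤ 0.05.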

[9] = system: Midbrain; assay: Biodistribution in Sprague-Dawley rat midbrain at 23 MBq, iv after 60 mins by microPET imaging/CT study; summary of the method: as §2
[10] = system: Hypothalamus; assay: Biodistribution in Sprague-Dawley rat hypothalamus at 23 MBq, iv after 60 mins by microPET imaging/CT study; summary of the method: as §2
[11] = system: Rattus norvegicus; assay: Biodistribution in Sprague-Dawley rat pontine reticular nucleus at 23 MBq, iv after 60 mins by microPET imaging/CT study; summary of the method: as §2

[18F]CCOc1ccc(CN2CCC3(CC2)OCc2ccccc23)cc1
Ratio [1]: 1.3 | Drug uptake [2]: Active | Drug uptake [3]: Active | Drug uptake [4]: Active | Activity [5]: 29% | Drug uptake [6]: Active | Drug uptake [7]: Active | Drug uptake [8]: Active | Drug uptake [9]: Active | Drug uptake [10]: Active | Drug uptake [11]: Active
